According to ChEMBL document CHEMBL3124788, “Identification of human presequence protease (hPreP) agonists for the treatment of Alzheimer's disease” (Eur J Med Chem, 2014):
The source made the active and inactive calls. The rule behind the calls is not given here.

Key:
[1] = biological target: T1, Presequence protease, mitochondrial (Homo sapiens) (UniProt Q5JRX3); assay: Agonist activity at human PreP assessed as degradation of fluorogenic substrate V at 1 uM measured for 10 mins by fluorometric analysis
T1 sequence (whole entry): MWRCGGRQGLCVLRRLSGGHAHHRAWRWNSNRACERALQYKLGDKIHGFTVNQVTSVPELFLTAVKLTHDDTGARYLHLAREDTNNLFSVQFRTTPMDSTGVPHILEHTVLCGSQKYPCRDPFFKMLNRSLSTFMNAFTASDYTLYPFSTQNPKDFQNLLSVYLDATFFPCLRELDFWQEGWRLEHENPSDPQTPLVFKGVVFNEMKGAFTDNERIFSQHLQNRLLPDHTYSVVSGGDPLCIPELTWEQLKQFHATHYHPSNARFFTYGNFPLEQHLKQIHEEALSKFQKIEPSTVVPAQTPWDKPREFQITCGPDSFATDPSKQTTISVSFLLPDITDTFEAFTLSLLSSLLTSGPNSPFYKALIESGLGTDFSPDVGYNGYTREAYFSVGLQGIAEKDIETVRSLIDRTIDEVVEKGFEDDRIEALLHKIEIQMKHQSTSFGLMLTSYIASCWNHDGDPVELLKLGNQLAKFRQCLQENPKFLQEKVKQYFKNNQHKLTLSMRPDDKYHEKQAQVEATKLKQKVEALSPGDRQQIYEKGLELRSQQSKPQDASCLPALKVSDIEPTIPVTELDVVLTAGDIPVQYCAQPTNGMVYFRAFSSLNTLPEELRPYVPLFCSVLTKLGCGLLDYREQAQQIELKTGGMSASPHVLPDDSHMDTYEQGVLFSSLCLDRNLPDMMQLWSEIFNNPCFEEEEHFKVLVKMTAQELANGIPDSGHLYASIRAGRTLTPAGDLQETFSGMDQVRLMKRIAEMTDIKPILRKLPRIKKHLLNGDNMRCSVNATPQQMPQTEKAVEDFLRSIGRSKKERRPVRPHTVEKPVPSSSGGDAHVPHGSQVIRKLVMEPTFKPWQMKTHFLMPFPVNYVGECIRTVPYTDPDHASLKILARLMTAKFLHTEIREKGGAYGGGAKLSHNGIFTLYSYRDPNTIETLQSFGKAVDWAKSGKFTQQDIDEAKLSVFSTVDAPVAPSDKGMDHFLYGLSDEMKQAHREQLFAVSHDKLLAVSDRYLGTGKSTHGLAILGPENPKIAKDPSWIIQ

[2] = biological target: T2, Presequence protease, mitochondrial (Homo sapiens, UniProt Q5JRX3); assay: Agonist activity at human PreP assessed as degradation of fluorogenic substrate V measured for 10 mins by fluorometric analysis
T2 sequence (Q5JRX3 whole entry): T1 sequence (whole entry)

[3] = biological target: T2, Presequence protease, mitochondrial; assay: Agonist activity at human PreP assessed as degradation of ATP synthase pF1beta subunit (2 to 56) after 2.5 hrs by Immunoblotting assay; conditions: in the assay text read “(2 to 54)” for “(2 to 56)”
Summary of the method: (§1)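 Purified human PreP (1 μg) incubated with biotin-labeled pF1β (2–54) presequence peptide (0.02 μg) in 20 mM HEPES-KOH pH 8.0, 10 mM MgCl2, with compound at 0.00001–100 μM, for 2.5 h. Reactions were stopped with sample buffer and resolved on 12% Bis-Tris gel. Blot probed with anti-F1β (1:2000), HRP anti-rabbit, ECL. Bands quantified by densitometry versus hPreP alone. EC50 from nonlinear log(agonist) vs normalized response fit.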

[4] = biological target: T1, Presequence protease, mitochondrial (Homo sapiens); assay: Agonist activity at human PreP assessed as degradation of ATP synthase pF1beta subunit (2 to 56) after 2.5 hrs by Immunoblotting assay relative to control; conditions: in the assay text read “(2 to 54)” for “(2 to 56)”; summary of the method: as §1
[5] = biological target: T1, Presequence protease, mitochondrial (Homo sapiens); assay: Agonist activity at human PreP assessed as degradation of biotin-labeled amyloid beta (1 to 42) after 2.5 hrs by Immunoblotting assay relative to control
Summary of the method: (§2)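 Biotin-labeled Aβ(1–42) (0.02 μg) incubated 2.5 h with 1 μg purified hPreP in 20 mM HEPES-KOH pH 8.0 with 10 mM MgCl2, compound 0.00001–100 μM. Products were run on 12% Bis-Tris gel and transferred to nitrocellulose. Membrane dried and blocked in 2% milk-PBS, then probed with ExtrAvidin peroxidase and ECL. Degradation measured relative to enzyme alone. EC50 from nonlinear log(agonist) vs normalized response regression.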

[6] = biological target: T1, Presequence protease, mitochondrial (Homo sapiens); assay: (§3) Agonist activity at human PreP assessed as degradation of biotin-labeled amyloid beta (1 to 42) after 2.5 hrs by Immunoblotting assay; summary of the method: as §2
[7] = biological target: T2, Presequence protease, mitochondrial; assay: as §3; summary of the method: as §2
[8] = biological target: T1, Presequence protease, mitochondrial (Homo sapiens); assay: Agonist activity at human PreP assessed as degradation of biotin-labeled amyloid beta (1 to 42) up to 1 uM after 2.5 hrs by Immunoblotting assay; summary of the method: as §2
[9] = biological target: T1, Presequence protease, mitochondrial (Homo sapiens); assay: Agonist activity at human PreP assessed as degradation of ATP synthase pF1beta subunit (2 to 54) after 2.5 hrs by Immunoblotting assay
[10] = biological target: T1, Presequence protease, mitochondrial (Homo sapiens); assay: Agonist activity at human PreP assessed as degradation of ATP synthase pF1beta subunit (2 to 54) at 1 uM after 2.5 hrs by Immunoblotting assay

fold change (FC) [1]: 1.8 | EC50 [2]: 57 nM | EC50 [3]: 601 nM | Activity [4]: 55% | Activity [5]: 54% | Activity [6]: Dose-dependent effect | EC50 [7]: 402 nM | Activity [8]: Active | Activity [9]: Dose-dependent effect | Activity [10]: Active
SMILES: O=[N+]([O-])c1ccc2c(c1)N(Cc1cc(Br)ccc1O)C(c1cc(Br)ccc1O)N2Cc1cc(Br)ccc1O (stereo not given)
